Measured values: ChEMBL document CHEMBL4261600 (Eur J Med Chem, 2018)

How the values were obtained:
[1] = target: Tyrosine-protein kinase ABL1 (Homo sapiens) (UniProt P00519); experiment: Binding affinity to wild-type human non-phosphorylated ABL1 (S229 to K512 residues) expressed in mammalian expression system assessed as remaining unbound target protein level at 1000 nM by Kinomescan method relative to control
Outline: (§1)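 Profiled in a KINOMEscan binding panel with the inhibitor at a single concentration of 1 μM. Binding to each kinase was read out as percent of control, relative to a DMSO control. Strong binders were defined as those with a percent control value below 1.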

[2] = target: Cyclin-dependent kinase-like 3 (Homo sapiens) (UniProt Q8IVW4); experiment: Binding affinity to wild-type human partial length CDKL3 (M1 to D327 residues) expressed in bacterial expression system assessed as remaining unbound target protein level at 1000 nM by Kinomescan method relative to control
[3] = target: Activin receptor type-1B (Homo sapiens) (UniProt P36896); experiment: Binding affinity to wild-type human ACVR1B (S187 to I505 residues) expressed in bacterial expression system assessed as remaining unbound target protein level at 1000 nM by Kinomescan method relative to control
Sequence of Activin receptor type-1B (Homo sapiens) (P36896 whole entry, the tested form may be a part): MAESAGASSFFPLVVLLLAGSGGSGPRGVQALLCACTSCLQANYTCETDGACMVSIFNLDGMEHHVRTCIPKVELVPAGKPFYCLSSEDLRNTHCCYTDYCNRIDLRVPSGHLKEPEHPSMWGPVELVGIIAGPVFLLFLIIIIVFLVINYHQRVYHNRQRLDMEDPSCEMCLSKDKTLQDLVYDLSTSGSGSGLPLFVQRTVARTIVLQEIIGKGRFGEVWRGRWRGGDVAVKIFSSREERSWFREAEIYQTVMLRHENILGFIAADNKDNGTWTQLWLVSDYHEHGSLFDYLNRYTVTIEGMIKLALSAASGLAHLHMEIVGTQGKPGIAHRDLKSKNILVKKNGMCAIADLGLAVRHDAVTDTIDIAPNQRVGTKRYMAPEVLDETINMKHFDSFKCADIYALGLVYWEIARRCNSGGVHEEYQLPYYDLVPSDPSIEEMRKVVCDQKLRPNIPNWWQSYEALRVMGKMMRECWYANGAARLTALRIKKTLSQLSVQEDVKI
Outline: (§2)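 Single-point competition binding screen across a panel of 468 kinases and mutants, with the inhibitor at 1 μM. Binding is read out as percent of a DMSO control, and targets below 1 percent control were classed as strong binders.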

[4] = target: Cyclin-dependent kinase 2 (Homo sapiens) (UniProt P24941); experiment: Binding affinity to wild-type human full length CDK2 (M1 to L298 residues) expressed in bacterial expression system assessed as remaining unbound target protein level at 1000 nM by Kinomescan method relative to control; outline: as §2
[5] = target: High affinity nerve growth factor receptor (Homo sapiens) (UniProt P04629); experiment: Binding affinity to wild-type human partial length TRKA (G475 to G790 residues) expressed in mammalian expression system assessed as remaining unbound target protein level at 1000 nM by Kinomescan method relative to control
Sequence of High affinity nerve growth factor receptor (Homo sapiens) (P04629 33-796 limits assumed): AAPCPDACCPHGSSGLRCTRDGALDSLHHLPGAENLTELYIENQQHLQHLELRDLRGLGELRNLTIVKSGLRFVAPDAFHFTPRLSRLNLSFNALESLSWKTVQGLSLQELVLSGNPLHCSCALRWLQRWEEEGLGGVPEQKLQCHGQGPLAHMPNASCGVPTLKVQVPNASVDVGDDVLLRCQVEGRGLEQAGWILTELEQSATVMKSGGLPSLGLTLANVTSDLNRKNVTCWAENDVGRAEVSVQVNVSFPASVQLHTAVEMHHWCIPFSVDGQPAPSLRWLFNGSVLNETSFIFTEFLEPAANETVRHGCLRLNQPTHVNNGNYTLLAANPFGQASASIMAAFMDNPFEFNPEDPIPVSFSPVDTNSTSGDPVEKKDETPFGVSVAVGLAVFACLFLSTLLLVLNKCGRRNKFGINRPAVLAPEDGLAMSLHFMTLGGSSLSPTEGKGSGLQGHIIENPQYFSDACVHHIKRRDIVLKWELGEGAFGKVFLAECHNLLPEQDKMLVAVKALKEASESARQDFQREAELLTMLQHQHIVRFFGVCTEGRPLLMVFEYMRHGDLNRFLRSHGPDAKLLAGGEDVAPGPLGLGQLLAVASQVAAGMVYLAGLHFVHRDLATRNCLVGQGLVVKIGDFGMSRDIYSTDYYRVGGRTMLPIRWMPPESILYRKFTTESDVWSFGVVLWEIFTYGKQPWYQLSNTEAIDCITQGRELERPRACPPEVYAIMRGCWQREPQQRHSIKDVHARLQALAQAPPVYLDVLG

[6] = target: Ephrin type-B receptor 6 (Homo sapiens) (UniProt O15197); experiment: Binding affinity to wild-type human partial length EPHB6 (Q634 to P948 residues) expressed in mammalian expression system assessed as remaining unbound target protein level at 1000 nM by Kinomescan method relative to control
[7] = target: Serine/threonine-protein kinase PLK4 (Homo sapiens) (UniProt O00444); experiment: Binding affinity to wild-type human partial length PLK4 (M1 to S273 residues) expressed in mammalian expression system assessed as remaining unbound target protein level at 1000 nM by Kinomescan method relative to control
Sequence of Serine/threonine-protein kinase PLK4 (Homo sapiens) (O00444 whole entry, the tested form may be a part): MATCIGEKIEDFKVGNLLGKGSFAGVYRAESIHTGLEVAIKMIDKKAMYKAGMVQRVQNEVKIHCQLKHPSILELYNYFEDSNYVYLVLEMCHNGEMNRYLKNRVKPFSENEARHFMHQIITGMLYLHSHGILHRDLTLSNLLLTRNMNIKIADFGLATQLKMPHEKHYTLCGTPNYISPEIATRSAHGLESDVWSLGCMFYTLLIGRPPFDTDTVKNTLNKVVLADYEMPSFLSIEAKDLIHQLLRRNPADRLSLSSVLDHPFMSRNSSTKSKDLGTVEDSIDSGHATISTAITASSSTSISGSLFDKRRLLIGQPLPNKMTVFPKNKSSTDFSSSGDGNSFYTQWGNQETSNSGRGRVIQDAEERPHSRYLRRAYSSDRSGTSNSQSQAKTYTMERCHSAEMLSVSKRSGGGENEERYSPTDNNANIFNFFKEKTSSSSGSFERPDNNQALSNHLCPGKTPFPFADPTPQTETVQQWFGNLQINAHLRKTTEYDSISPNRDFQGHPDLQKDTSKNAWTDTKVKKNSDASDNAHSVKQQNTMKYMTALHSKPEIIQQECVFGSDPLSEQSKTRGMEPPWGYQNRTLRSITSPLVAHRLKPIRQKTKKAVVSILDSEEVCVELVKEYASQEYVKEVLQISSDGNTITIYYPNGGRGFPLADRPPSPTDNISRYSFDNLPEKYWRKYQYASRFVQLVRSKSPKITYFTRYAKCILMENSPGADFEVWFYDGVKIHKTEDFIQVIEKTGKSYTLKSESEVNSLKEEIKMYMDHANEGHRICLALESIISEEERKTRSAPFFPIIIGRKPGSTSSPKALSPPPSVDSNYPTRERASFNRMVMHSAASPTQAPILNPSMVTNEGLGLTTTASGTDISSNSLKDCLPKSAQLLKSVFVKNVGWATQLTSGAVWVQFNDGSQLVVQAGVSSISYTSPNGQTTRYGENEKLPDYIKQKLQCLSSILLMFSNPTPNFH

[8] = target: Protein-tyrosine kinase 6 (Homo sapiens) (UniProt Q13882); experiment: Binding affinity to wild-type human partial length BRK (L166 to T451 residues) expressed in bacterial expression system assessed as remaining unbound target protein level at 1000 nM by Kinomescan method relative to control
Outline: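 KINOMEscan competition binding profile across a panel of 468 kinases and mutants, with the inhibitor tested at a single concentration of 1 μM. Binding is reported as percent of control, meaning signal relative to a DMSO control.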

Ramos = experiment: Antiproliferative activity against human Ramos cells after 72 hrs by Celltiter-Glo assay; format: functional
Outline: (§3)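 Cells seeded at 3000/well in 96-well plates, exposed to serially diluted compound for 72 h at 37 °C, 5% CO2. Viability read by CellTiter-Glo luminescence and normalized to DMSO control. GI50 derived from curve fit, mean of three independent measurements. Culture media: DMEM/10% FBS for adherent lines; IMDM for MV4-11 and MEC-1/2; RPMI 1640 for suspension lines and CHL.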

[9] = target: Interleukin-1 receptor-associated kinase 3 (Homo sapiens) (UniProt Q9Y616); experiment: Binding affinity to wild-type human partial length IRAK3 (V147 to E596 residues) expressed in bacterial expression system assessed as remaining unbound target protein level at 1000 nM by Kinomescan method relative to control
[10] = Antiproliferative activity against CHO cells after 72 hrs by Celltiter-Glo assay; format: cell-based, Cricetulus griseus; conditions: chinese hamster; outline: as §3
[11] = target: Tyrosine-protein kinase receptor TYRO3 (Homo sapiens) (UniProt Q06418); experiment: Binding affinity to wild-type human partial length TYRO3 (S497 to T814 residues) expressed in bacterial expression system assessed as remaining unbound target protein level at 1000 nM by Kinomescan method relative to control
[12] = target: Serine/threonine-protein kinase VRK2 (Homo sapiens) (UniProt Q86Y07); experiment: Binding affinity to wild-type human partial length VRK2 (M1 to T336 residues) expressed in mammalian expression system assessed as remaining unbound target protein level at 1000 nM by Kinomescan method relative to control
[13] = target: Cyclin-dependent kinase 1/cyclin B1 (Homo sapiens, UniProt P06493); experiment: Inhibition of recombinant full length His-tagged human CDK1/CyclinB expressed in baculovirus expression system
[14] = target: Serine/threonine-protein kinase MRCK gamma (Homo sapiens) (UniProt Q6DT37); experiment: Binding affinity to wild-type human partial length DMPK2 (S46 to S408 residues) expressed in bacterial expression system assessed as remaining unbound target protein level at 1000 nM by Kinomescan method relative to control
[15] = target: Maternal embryonic leucine zipper kinase (Homo sapiens) (UniProt Q14680); experiment: Binding affinity to wild-type human full length MELK (M1 to V651 residues) expressed in bacterial expression system assessed as remaining unbound target protein level at 1000 nM by Kinomescan method relative to control; outline: as §2
Sequence of Maternal embryonic leucine zipper kinase (Homo sapiens) (Q14680 whole entry, looked up, the tested form may be a part): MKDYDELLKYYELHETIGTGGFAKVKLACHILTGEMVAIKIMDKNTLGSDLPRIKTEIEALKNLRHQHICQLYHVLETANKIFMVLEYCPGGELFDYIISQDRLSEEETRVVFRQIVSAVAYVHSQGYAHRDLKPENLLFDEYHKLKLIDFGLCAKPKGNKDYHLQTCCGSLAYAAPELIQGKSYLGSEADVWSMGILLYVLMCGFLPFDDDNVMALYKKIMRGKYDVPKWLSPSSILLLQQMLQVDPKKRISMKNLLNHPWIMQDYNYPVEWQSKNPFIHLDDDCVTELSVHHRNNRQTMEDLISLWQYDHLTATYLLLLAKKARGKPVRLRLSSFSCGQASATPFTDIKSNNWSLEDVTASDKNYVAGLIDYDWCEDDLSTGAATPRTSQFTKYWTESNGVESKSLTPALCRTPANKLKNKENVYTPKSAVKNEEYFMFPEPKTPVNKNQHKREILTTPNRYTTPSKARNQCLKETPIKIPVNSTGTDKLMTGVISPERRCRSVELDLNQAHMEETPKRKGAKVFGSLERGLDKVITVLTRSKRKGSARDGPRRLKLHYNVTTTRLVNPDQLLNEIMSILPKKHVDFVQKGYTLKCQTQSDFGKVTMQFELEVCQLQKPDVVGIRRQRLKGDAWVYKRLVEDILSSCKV

[16] = target: Tyrosine-protein kinase ZAP-70 (Homo sapiens) (UniProt P43403); experiment: Binding affinity to wild-type human partial length ZAP70 (D20 to G299 residues) expressed in mammalian expression system assessed as remaining unbound target protein level at 1000 nM by Kinomescan method relative to control
[17] = target: Megakaryocyte-associated tyrosine-protein kinase (Homo sapiens) (UniProt P42679); experiment: Binding affinity to wild-type human full length CTK (M43 to P508 residues) expressed in mammalian expression system assessed as remaining unbound target protein level at 1000 nM by Kinomescan method relative to control; outline: as §2
[18] = target: Serine/threonine-protein kinase Nek9 (Homo sapiens) (UniProt Q8TD19); experiment: Binding affinity to wild-type human partial length NEK9 (P32 to R328 residues) expressed in bacterial expression system assessed as remaining unbound target protein level at 1000 nM by Kinomescan method relative to control
Sequence of Serine/threonine-protein kinase Nek9 (Homo sapiens) (Q8TD19 whole entry, the tested form may be a part): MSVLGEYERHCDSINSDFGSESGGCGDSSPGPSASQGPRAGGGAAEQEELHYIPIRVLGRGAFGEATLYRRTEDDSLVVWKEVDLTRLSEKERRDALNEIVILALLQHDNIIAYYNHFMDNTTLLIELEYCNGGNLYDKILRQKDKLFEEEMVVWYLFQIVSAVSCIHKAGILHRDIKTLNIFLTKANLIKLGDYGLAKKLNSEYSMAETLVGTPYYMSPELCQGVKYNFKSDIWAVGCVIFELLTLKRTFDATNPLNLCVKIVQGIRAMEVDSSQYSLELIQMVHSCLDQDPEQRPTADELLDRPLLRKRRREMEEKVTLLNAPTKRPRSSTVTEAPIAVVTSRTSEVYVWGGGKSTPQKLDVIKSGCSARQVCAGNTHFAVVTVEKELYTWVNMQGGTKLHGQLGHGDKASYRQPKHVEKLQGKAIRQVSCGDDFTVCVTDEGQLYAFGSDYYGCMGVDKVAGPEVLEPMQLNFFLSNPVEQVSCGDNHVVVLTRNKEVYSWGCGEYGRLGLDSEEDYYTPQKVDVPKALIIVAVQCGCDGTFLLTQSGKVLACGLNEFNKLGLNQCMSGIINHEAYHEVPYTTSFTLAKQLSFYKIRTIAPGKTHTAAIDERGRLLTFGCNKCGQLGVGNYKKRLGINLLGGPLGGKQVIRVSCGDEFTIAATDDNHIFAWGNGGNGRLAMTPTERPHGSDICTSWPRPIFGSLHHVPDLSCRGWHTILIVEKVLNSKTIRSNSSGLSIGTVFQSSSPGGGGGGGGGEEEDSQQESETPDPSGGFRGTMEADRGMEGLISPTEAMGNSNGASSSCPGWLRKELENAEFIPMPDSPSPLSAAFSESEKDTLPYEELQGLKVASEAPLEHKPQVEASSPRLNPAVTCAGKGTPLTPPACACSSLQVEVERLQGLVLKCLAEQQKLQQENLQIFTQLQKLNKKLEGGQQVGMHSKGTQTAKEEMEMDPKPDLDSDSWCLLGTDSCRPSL

[19] = target: Membrane-associated tyrosine- and threonine-specific cdc2-inhibitory kinase (Homo sapiens) (UniProt Q99640); experiment: Binding affinity to wild-type human partial length PKMYT1 (A88 to G366 residues) expressed in bacterial expression system assessed as remaining unbound target protein level at 1000 nM by Kinomescan method relative to control
[20] = target: Serine/threonine-protein kinase 38 (Homo sapiens) (UniProt Q15208); experiment: Binding affinity to wild-type human partial length NDR1 (N33 to E449 residues) expressed in mammalian expression system assessed as remaining unbound target protein level at 1000 nM by Kinomescan method relative to control
Sequence of Serine/threonine-protein kinase 38 (Homo sapiens) (Q15208 2-465 limits assumed): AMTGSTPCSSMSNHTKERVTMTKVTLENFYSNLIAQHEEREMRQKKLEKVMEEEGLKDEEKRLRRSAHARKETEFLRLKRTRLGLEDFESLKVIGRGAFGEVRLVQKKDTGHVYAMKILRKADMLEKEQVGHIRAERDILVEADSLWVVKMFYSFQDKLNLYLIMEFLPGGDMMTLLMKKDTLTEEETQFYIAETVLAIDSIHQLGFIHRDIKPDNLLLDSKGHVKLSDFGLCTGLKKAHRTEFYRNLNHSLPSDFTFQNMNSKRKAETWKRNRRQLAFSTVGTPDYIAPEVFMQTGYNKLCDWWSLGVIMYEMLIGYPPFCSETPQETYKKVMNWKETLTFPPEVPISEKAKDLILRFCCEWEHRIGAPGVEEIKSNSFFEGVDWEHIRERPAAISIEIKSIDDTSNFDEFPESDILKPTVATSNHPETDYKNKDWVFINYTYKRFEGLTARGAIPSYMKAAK

[21] = target: Ribosomal protein S6 kinase alpha-1 (Homo sapiens) (UniProt Q15418); experiment: Binding affinity to wild-type human partial length C-termianl RSK1 kinase domain 2 (P360 to L681 residues) expressed in bacterial expression system assessed as remaining unbound target protein level at 1000 nM by Kinomescan method relative to control; outline: as §1
Sequence of Ribosomal protein S6 kinase alpha-1 (Homo sapiens) (Q15418 whole entry, the tested form may be a part): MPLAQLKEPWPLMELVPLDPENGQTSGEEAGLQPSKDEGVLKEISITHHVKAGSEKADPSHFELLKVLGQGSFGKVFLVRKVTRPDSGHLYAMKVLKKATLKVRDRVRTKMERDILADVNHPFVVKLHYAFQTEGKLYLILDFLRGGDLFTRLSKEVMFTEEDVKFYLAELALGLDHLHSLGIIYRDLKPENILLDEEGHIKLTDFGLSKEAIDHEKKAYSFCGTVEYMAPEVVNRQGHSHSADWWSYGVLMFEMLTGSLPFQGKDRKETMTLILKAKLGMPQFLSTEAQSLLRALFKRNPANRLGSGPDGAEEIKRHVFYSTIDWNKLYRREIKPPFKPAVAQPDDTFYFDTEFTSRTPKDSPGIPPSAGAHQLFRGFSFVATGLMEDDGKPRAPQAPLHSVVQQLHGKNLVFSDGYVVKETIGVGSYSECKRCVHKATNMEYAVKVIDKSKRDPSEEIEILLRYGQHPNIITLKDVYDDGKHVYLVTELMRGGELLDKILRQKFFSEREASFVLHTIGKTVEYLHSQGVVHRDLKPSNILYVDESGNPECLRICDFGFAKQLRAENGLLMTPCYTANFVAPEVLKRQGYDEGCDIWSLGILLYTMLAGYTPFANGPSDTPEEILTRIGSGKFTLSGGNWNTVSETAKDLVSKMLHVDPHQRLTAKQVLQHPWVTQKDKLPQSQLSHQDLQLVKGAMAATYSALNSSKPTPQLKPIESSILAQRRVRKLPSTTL

**Q.** What does the source list for `COCCN[C@H]1CC[C@H](Nc2cc(-c3csc(NCC4(C#N)CCOCC4)n3)c(Cl)cn2)CC1`?
**A.** Activity [1]: 100%; Activity [2]: 83%; Activity [3]: 92%; Activity [4]: 100%; Activity [5]: 71%; Activity [6]: 85%; Activity [7]: 100%; Activity [8]: 95%; GI50 (Ramos): 13 nM; Activity [9]: 96%; GI50 at 72 h [10]: 1100 nM; Activity [11]: 68%; Activity [12]: 87%; IC50 [13]: 1340 nM; Activity [14]: 92%; Activity [15]: 75%; Activity [16]: 79%; Activity [17]: 96%; Activity [18]: 89%; Activity [19]: 100%; Activity [20]: 78%; Activity [21]: 100%
